{"source": "ChEMBL document CHEMBL1154686", "about": "“Pyrazoline bearing benzimidazoles: search for anticancer agent” (2010)", "assay_type_in_all_cases": "functional", "key": {"[1]": {"tested_on": "CCRF-CEM", "assay": "Growth inhibition of human CCRF-CEM cells after 48 hrs by SRB assay", "method_in_brief": "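Suspension leukemia lines were run in the NCI-60 SRB format. Cells were plated at 5,000–40,000 cells/well and pre-incubated 24 h at 37 °C, 5% CO₂, with time-zero plates fixed at drug addition. Drug exposure in DMSO-derived dilutions lasted 48 h. Settled cells were fixed with 80% TCA (final 16%), stained with 0.4% SRB, solubilized in 10 mM trizma base, and read at 515 nm. Percent growth was taken relative to the time-zero and control readings.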"}, "[2]": {"tested_on": "SN12C", "assay": "Growth inhibition of human SN12C cells after 48 hrs by SRB assay", "method_in_brief": "(§1)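 NCI-60 panel protocol with adherent lines. Cells were seeded at 5,000–40,000 cells/well, depending on doubling time, and pre-incubated 24 h at 37 °C, 5% CO₂. Time-zero plates were TCA-fixed at drug addition. Drugs were dissolved in DMSO and exposed for 48 h. Cells were fixed with cold TCA (final 10%) for 60 min at 4 °C, stained with 0.4% SRB in 1% acetic acid for 10 min, solubilized with 10 mM trizma base, and read at A515.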"}, "[3]": {"tested_on": "OVCAR-4", "assay": "Growth inhibition of human OVCAR4 cells after 48 hrs by SRB assay", "settings": "OVCAR-4, 48 h", "method_in_brief": "as §1"}, "[4]": {"tested_on": "KM12", "assay": "Growth inhibition of human KM12 cells after 48 hrs by SRB assay", "settings": "KM12, 48 h", "method_in_brief": "as §1"}, "[5]": {"tested_on": "OVCAR-8", "assay": "Growth inhibition of human OVCAR8 cells after 48 hrs by SRB assay", "settings": "OVCAR-8, 48 h", "method_in_brief": "as §1"}, "[6]": {"tested_on": "SK-MEL-5", "assay": "Growth inhibition of human SK-MEL-5 cells after 48 hrs by SRB assay", "settings": "SK-MEL-5, 48 h", "method_in_brief": "as §1"}, "[7]": {"settings": "read-out: LC50 (the source's name)"}}}
{"smiles": "COc1ccc(C2CC(c3nc4ccccc4[nH]3)=NN2c2ccccc2)cc1OC", "note": "(stereo not drawn)", "values": [{"measurement": "GI50", "setting": "[1]", "value": 2.23, "unit": "µM"}, {"measurement": "TGI", "setting": "[1]", "value": 6.82, "unit": "µM"}, {"measurement": "CC50", "setting": "[1]; [7]", "value": 88.7, "unit": "µM"}, {"measurement": "GI50", "setting": "[2]", "value": 17.3, "unit": "µM"}, {"measurement": "TGI", "setting": "[2]", "value": "> 100", "unit": "µM"}, {"measurement": "CC50", "setting": "[2]; [7]", "value": "> 100", "unit": "µM"}, {"measurement": "GI50", "setting": "[3]", "value": 9.31, "unit": "µM"}, {"measurement": "TGI", "setting": "[3]", "value": "> 100", "unit": "µM"}, {"measurement": "CC50", "setting": "[3]; [7]", "value": "> 100", "unit": "µM"}, {"measurement": "GI50", "setting": "[4]", "value": 5.14, "unit": "µM"}, {"measurement": "TGI", "setting": "[4]", "value": 19.5, "unit": "µM"}, {"measurement": "CC50", "setting": "[4]; [7]", "value": 52.2, "unit": "µM"}, {"measurement": "GI50", "setting": "[5]", "value": 19.9, "unit": "µM"}, {"measurement": "TGI", "setting": "[5]", "value": "> 100", "unit": "µM"}, {"measurement": "CC50", "setting": "[5]; [7]", "value": "> 100", "unit": "µM"}, {"measurement": "GI50", "setting": "[6]", "value": 2.62, "unit": "µM"}, {"measurement": "TGI", "setting": "[6]", "value": 15.1, "unit": "µM"}, {"measurement": "CC50", "setting": "[6]; [7]", "value": 67.6, "unit": "µM"}]}
